Columns and labels:
A-375 = experiment: Cytotoxicity against human A375 cells assessed as growth inhibition after 120 hrs by MTT assay; format: functional, cell-based; conditions: A-375, 120 h
Outline: (§1)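 Cells kept in DMEM with 10% FBS, penicillin and streptomycin at 37 °C, 5% CO2. Seeded at 2000 cells/well, grown 24 h, then exposed to a range of compound concentrations for 120 h. MTT at 0.5 mg/mL added for 4 h at 37 °C. Formazan dissolved in DMSO, absorbance read at 570 nm. IC50 is the mean of three determinations.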

KETR3 = experiment: Cytotoxicity against human Ketr3 cells assessed as growth inhibition after 120 hrs by MTT assay; format: functional, cell-based; conditions: KETR3, 120 h; outline: as §1
HepG2 = experiment: Cytotoxicity against human HepG2 cells assessed as growth inhibition after 120 hrs by MTT assay; format: functional, cell-based; conditions: HepG2, 120 h; outline: as §1
HT-29 [1] = experiment: Cytotoxicity against human HT-29 cells assessed as growth inhibition after 120 hrs by MTT assay; format: functional, cell-based; conditions: HT-29, 120 h; outline: as §1
MX1 = experiment: Cytotoxicity against human MX1 cells assessed as growth inhibition after 120 hrs by MTT assay; format: functional, cell-based; conditions: MX1, 120 h; outline: as §1
HT-29 [2] = experiment: Potency index, ratio of sorafenib IC50 to compound IC50 for human HT-29 cells; format: functional
[3] = molecular target: Serine/threonine-protein kinase B-raf (Homo sapiens, UniProt P15056); experiment: Inhibition of B-Raf (unknown origin) after 1 hr by ADP-Glo assay
[4] = molecular target: RAF proto-oncogene serine/threonine-protein kinase (Homo sapiens, UniProt P04049); experiment: Inhibition of C-Raf (unknown origin) after 1 hr by ADP-Glo assay
Outline: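 Run in duplicate. Kinase, substrate, ATP and compound reacted 1 h at 30 °C. ADP-Glo reagent was added to stop the reaction, followed by 40 min at 27 °C. Kinase detection reagent was then added for a further 30 min at the same temperature before luminescence reading.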

Serine/threonine-protein kinase B-raf, sequence (P15056 whole entry): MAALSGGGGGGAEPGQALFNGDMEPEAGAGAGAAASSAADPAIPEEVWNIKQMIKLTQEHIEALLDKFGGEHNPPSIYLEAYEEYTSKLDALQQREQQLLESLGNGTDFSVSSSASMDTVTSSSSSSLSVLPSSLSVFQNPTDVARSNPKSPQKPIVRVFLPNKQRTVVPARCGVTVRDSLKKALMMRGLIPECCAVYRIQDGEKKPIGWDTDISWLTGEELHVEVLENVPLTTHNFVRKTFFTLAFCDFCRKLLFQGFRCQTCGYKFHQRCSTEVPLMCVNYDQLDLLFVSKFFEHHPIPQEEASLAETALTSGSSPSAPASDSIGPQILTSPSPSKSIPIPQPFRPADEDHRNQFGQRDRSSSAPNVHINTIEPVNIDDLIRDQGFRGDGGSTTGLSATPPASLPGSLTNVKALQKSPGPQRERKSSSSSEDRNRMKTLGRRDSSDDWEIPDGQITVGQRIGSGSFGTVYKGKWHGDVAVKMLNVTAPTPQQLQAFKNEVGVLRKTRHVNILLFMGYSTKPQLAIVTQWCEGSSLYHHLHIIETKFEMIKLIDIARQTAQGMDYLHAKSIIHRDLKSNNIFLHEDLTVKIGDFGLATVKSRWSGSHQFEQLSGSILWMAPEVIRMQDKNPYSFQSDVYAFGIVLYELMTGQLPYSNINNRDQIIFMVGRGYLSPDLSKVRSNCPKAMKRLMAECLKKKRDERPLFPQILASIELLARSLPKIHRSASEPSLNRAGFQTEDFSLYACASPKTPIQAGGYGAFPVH
RAF proto-oncogene serine/threonine-protein kinase, sequence (P04049 whole entry): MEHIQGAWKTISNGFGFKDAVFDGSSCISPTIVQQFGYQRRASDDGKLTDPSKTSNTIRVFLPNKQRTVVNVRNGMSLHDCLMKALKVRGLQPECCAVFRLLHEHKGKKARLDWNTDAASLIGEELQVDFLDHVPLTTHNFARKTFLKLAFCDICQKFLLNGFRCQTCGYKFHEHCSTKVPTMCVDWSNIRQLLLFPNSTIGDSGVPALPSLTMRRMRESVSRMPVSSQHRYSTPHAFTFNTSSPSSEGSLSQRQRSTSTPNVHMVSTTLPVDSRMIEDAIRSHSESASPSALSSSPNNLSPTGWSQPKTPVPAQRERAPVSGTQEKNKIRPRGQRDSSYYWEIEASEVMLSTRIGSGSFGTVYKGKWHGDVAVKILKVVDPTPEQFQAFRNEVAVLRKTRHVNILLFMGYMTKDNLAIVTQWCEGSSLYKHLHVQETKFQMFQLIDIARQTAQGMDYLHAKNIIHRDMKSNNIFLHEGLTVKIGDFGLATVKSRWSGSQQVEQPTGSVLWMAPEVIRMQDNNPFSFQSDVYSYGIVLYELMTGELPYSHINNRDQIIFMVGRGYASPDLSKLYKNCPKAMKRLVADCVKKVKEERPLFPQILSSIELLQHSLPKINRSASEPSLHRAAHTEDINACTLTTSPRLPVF

IC50 [3] [µM]	IC50 [4] [µM]	SMILES	IC50 (A-375) [µM]	IC50 (KETR3) [µM]	IC50 (HepG2) [µM]	IC50 (HT-29 [1]) [µM]	IC50 (MX1) [µM]	Ratio IC50 (HT-29 [2])
		CNC(=O)CCc1ccc(NC(=O)Nc2ccc(Cl)c(C(F)(F)F)c2)cc1	25.2	24	21	20.6	20.4	
		O=C(/C=C/c1ccc(NC(=O)Nc2ccc(Cl)c(C(F)(F)F)c2)cc1)NC1CCC1	15.4	17.3	7.51	4.43	4.53	
		CC(NC(=O)/C=C/c1ccc(NC(=O)Nc2ccc(Cl)c(C(F)(F)F)c2)cc1)c1ccccc1 (centres undefined)	20.8	21.2	12.2	1.06	3.13	
		CNC(=O)c1cccc(-c2ccc(NC(=O)Nc3ccc(Cl)c(C(F)(F)F)c3)cc2)c1	46.5	39.3	37.1	29.3	> 50	
		C/C(=C\c1ccc(NC(=O)Nc2ccc(Cl)c(C(F)(F)F)c2)cc1)C(=O)NC(C)c1ccccc1 (centres undefined)	> 50	> 50	> 50	> 50	> 50	
		CC(NC(=O)CCc1ccc(NC(=O)Nc2ccc(Cl)c(C(F)(F)F)c2)cc1)c1ccccc1 (centres undefined)	> 50	> 50	> 50	26.5	> 50	
		CNC(=O)/C(C)=C/c1ccc(NC(=O)Nc2ccc(Cl)c(C(F)(F)F)c2)cc1	> 50	> 50	44.3	> 50	> 50	
		CC(NC(=O)/C=C/c1ccc(NC(=O)Nc2cc(C(F)(F)F)ccc2Cl)cc1)c1ccccc1 (centres undefined)	40.9	14.3	35.9	4.19	1.89	
		CC1CN(C(=O)/C=C/c2ccc(NC(=O)Nc3ccc(Cl)c(C(F)(F)F)c3)cc2)CC(C)O1 (centres undefined)	> 50	> 50	45.9	9.1	12.8	
		CC1CN(C(=O)c2ccc(-c3ccc(NC(=O)Nc4cc(C(F)(F)F)ccc4Cl)cc3)cc2)CC(C)O1 (centres undefined)	> 50	> 50	> 50	1.9	> 50	8
		CNC(=O)/C=C(\C)c1ccc(NC(=O)Nc2ccc(Cl)c(C(F)(F)F)c2)cc1	> 50	> 50	> 50	> 50	> 50	
		CNC(=O)/C=C/Oc1ccc(NC(=O)Nc2ccc(Cl)c(C(F)(F)F)c2)cc1	36.8	> 50	24.2	> 50	18.8	
		C/C(=C\C(=O)N1CC(C)OC(C)C1)c1ccc(NC(=O)Nc2ccc(Cl)c(C(F)(F)F)c2)cc1 (centres undefined)	46.2	> 50	> 50	26.2	> 50	
		C/C(=C\C(=O)NC(C)c1ccccc1)c1ccc(NC(=O)Nc2ccc(Cl)c(C(F)(F)F)c2)cc1 (centres undefined)	> 50	> 50	> 50	> 50	> 50	
		CC(NC(=O)/C=C/Oc1ccc(NC(=O)Nc2ccc(Cl)c(C(F)(F)F)c2)cc1)c1ccccc1 (centres undefined)	20.7	14.5	14.1	> 50	13.7	
		CNC(=O)C#Cc1ccc(NC(=O)Nc2ccc(Cl)c(C(F)(F)F)c2)cc1	> 50	24.7	23.3	14	26.4	
		CC(NC(=O)/C=C/Oc1ccc(NC(=O)Nc2cc(C(F)(F)F)ccc2Cl)cc1)c1ccccc1 (centres undefined)	16	16.4	11.9	> 50	16.1	
		O=C(CCc1ccc(NC(=O)Nc2ccc(Cl)c(C(F)(F)F)c2)cc1)NC1CCC1	> 50	> 50	> 50	21.3	24	
		CC(NC(=O)c1ccc(-c2ccc(NC(=O)Nc3ccc(Cl)c(C(F)(F)F)c3)cc2)cc1)c1ccccc1 (centres undefined)	12.8	19.3	16.8	5.96	4.63	
		CC(NC(=O)c1ccc(-c2ccc(NC(=O)Nc3cc(C(F)(F)F)ccc3Cl)cc2)cc1)c1ccccc1 (centres undefined)	16.9	16.8	18.4	6.57	17.7	
		CC1CN(C(=O)c2ccc(-c3ccc(NC(=O)Nc4ccc(Cl)c(C(F)(F)F)c4)cc3)cc2)CC(C)O1 (centres undefined)	> 50	41.9	31.1	2.05	> 50	8
		C/C(=C\c1ccc(NC(=O)Nc2ccc(Cl)c(C(F)(F)F)c2)cc1)C(=O)N1CC(C)OC(C)C1 (centres undefined)	> 50	> 50	> 50	> 50	> 50	
		CC(NC(=O)C#Cc1ccc(NC(=O)Nc2ccc(Cl)c(C(F)(F)F)c2)cc1)c1ccccc1 (centres undefined)	16.8	21.4	20.5	4.92	12.8	
> 50	> 50	CC(NC(=O)c1cccc(-c2ccc(NC(=O)Nc3ccc(Cl)c(C(F)(F)F)c3)cc2)c1)c1ccccc1 (centres undefined)	5.17	6.46	5.67	6.32	5.24	
		CC1CN(C(=O)CCc2ccc(NC(=O)Nc3ccc(Cl)c(C(F)(F)F)c3)cc2)CC(C)O1 (centres undefined)	> 50	> 50	> 50	> 50	> 50	
		CC(NC(=O)C#Cc1ccc(NC(=O)Nc2cc(C(F)(F)F)ccc2Cl)cc1)c1ccccc1 (centres undefined)	30.5	23.2	19	3.17	16.1	
		CNC(=O)c1cc(Oc2ccc(NC(=O)Nc3ccc(Cl)c(C(F)(F)F)c3)cc2)ccn1 [SORAFENIB]	9.17	18.8	8.67	15.2	8.27	
		CNC(=O)/C=C/c1ccc(NC(=O)Nc2ccc(Cl)c(C(F)(F)F)c2)cc1	20.9	21.2	20.4	11.7	13.8	
